Results taken from ChEMBL document CHEMBL2177065, “14-Alkoxy- and 14-acyloxypyridomorphinans: μ agonist/δ antagonist opioid analgesics with diminished tolerance and dependence side effects” (J Med Chem, 2012).
Activity calls are given as the source filed them.

Assays:
Homo sapiens [1] = species on record: Homo sapiens; assay: Selectivity ratio of Ki for human mu opioid receptor to Ki for human delta opioid receptor
[2] = Activity at human MOR/mouse DOR expressed in CHO cells assessed as inhibition of DAMGO-mediated forskolin-stimulated cAMP accumulation after 20 hrs by scintillation counting analysis relative to morphine; type: functional
How it was run: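 CHO cells stably co-expressing human MOR and N-cMyc-tagged mouse DOR, treated 20 h with drug (morphine 1 µM; test compounds 30 nM) or medium. Cells washed, 20 min in serum-free medium with 500 µM IBMX at 37 °C, then 15 min with IBMX plus 100 µM forskolin and graded DAMGO. Acid-extracted cAMP measured by [³H]cAMP protein-kinase binding competition. DAMGO EC₅₀ expressed as fold over control cells; n=3.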

Mu-type opioid receptor [3] = target: T1, Mu-type opioid receptor (Homo sapiens, UniProt P35372); assay: Agonist activity at human mu opioid receptor expressed in CHO cells assessed as [35S]GTPgammaS binding by scintillation counting analysis; type: functional, cell-based
How it was run: (§1)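 Human KOR or MOR in CHO cell membranes (50 µg protein), 3 h at 25 °C, pH 7.4 Tris buffer with 100 mM NaCl, 10 mM MgCl2, 1 mM EDTA, 1 mM DTT, 0.1% BSA, GDP 40 µM and [35S]GTP-γ-S 50 pM. Stimulation = (S−B)/B×100, with Emax relative to U69,593 (KOR) or DAMGO (MOR). Curves were ten points, ≥3 experiments pooled. Antagonist Ke was taken from the shift in standard agonist EC50.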

[4] = target: T2, Kappa-type opioid receptor (Homo sapiens, UniProt P41145); assay: Displacement of [3H]U69,593 from human kappa opioid receptor expressed in CHO cells by scintillation counting analysis; type: cell-based
[5] = target: Delta-type opioid receptor (Homo sapiens, UniProt P41143); assay: Displacement of [3H]DADLE from human delta opioid receptor expressed in CHO cells by scintillation counting analysis; type: cell-based
Mus musculus [6] = assay: Antinociceptive activity in icv dosed ICR mouse assessed as warm-water tail-withdrawal latency by tail flick assay in presence of naloxone; type: functional, organism-based
cells = conditions: CHO, 20 h
[7] = Agonist activity at delta opioid receptor expressed in rat/mouse NG108-15 cells assessed as [35S]GTPgammaS binding by scintillation counting analysis relative to DADLE; type: functional, cell-based
How it was run: as §1, with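 “NG108-15” for “Human KOR or MOR in CHO”, “pM. Nonspecific binding with 40 µM GTP-γ-S; filtration and scintillation counting.” for “pM.”, “DADLE.” for “U69,593 (KOR) or DAMGO (MOR).”, “pooled.” for “pooled. Antagonist”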

Mu-type opioid receptor [8] = target: T1, Mu-type opioid receptor; assay: Displacement of [3H]DAMGO from human mu opioid receptor expressed in CHO cells by scintillation counting analysis; type: cell-based
CHO [9] = assay: Activity at human MOR/mouse DOR expressed in CHO cells assessed as increase in forskolin-stimulated cAMP accumulation at 30 nM after drug exposure for 20 hrs followed by washout; type: functional, cell-based
How it was run: (§2)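 MOR/DOR co-expressing CHO cells (mouse N-cMyc DOR + human MOR) exposed 20 h to drug, then washed three times with serum-free medium and preincubated 20 min at 37 °C with IBMX 500 µM. Then 10 min at 37 °C with forskolin 100 µM/IBMX 500 µM, with or without 10 µM naloxone. Read-out was cAMP by [3H]cAMP–protein kinase binding against a standard curve. Mean of n=3.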

Mus musculus [10] = assay: Antinociceptive activity in icv dosed ICR mouse assessed as warm-water tail-withdrawal latency by tail flick assay; type: functional
How it was run: (§3)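 Male ICR mice dosed i.c.v. in 5 µL (test compounds in 100% DMSO, morphine in water) under light ether anaesthesia. Tail withdrawal from 55 °C water, 10 s cutoff, tested 10–180 min post-injection. %MPE computed against pre-drug baseline. A50 with 95% confidence limits by linear regression at time of peak effect.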

Mu-type opioid receptor [11] = target: T1, Mu-type opioid receptor; assay: Agonist activity at human mu opioid receptor expressed in CHO cells assessed as [35S]GTPgammaS binding by scintillation counting analysis relative to DAMGO; type: functional, cell-based; how it was run: as §1
Mus musculus [12] = assay: Antinociceptive activity in ICR mouse assessed as warm-water tail-withdrawal latency at 1 nmol, icv by tail flick assay; type: functional; how it was run: as §3
[13] = Activity at human MOR/mouse DOR expressed in CHO cells assessed as inhibition of DAMGO-mediated forskolin-stimulated cAMP accumulation at 30 nM after 20 hrs by scintillation counting analysis; type: functional
How it was run: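 CHO cells stably co-expressing human MOR and cMyc-tagged mouse DOR were pretreated 20 h with 30 nM drug or medium, then washed. They were preincubated 20 min with 500 µM IBMX, then given 15 min with IBMX, 100 µM forskolin and graded DAMGO at 37 °C. cAMP was measured by [3H]cAMP–protein kinase binding against a standard curve.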

Homo sapiens [14] = species on record: Homo sapiens; assay: Selectivity ratio of Ki for human kappa opioid receptor to Ki for human delta opioid receptor
[15] = target: T2, Kappa-type opioid receptor; assay: Agonist activity at human kappa opioid receptor expressed in CHO cells assessed as [35S]GTPgammaS binding at 10 uM by scintillation counting analysis; type: functional, cell-based; how it was run: as §1
CHO [16] = assay: Activity at human MOR/mouse DOR expressed in CHO cells assessed as increase in forskolin-stimulated cAMP accumulation at 30 nM after drug exposure for 20 hrs followed by washout in the presence of naloxone; type: functional, cell-based; how it was run: as §2
CHO [17] = assay: Activity at human MOR/mouse DOR expressed in CHO cells assessed as increase in forskolin-stimulated cAMP accumulation at 1 uM after drug exposure for 20 hrs followed by washout; type: functional, cell-based; how it was run: as §2
CHO [18] = assay: Activity at human MOR/mouse DOR expressed in CHO cells assessed as increase in forskolin-stimulated cAMP accumulation at 1 uM after drug exposure for 20 hrs followed by washout in the presence of naloxone; type: functional, cell-based; how it was run: as §2
Mus musculus [19] = assay: Antinociceptive activity in ICR mouse assessed as warm-water tail-withdrawal latency at 10 nmol, icv by tail flick assay; type: functional; how it was run: as §3
Mus musculus [20] = assay: Antinociceptive activity in ICR mouse assessed as warm-water tail-withdrawal latency at 0.1 to 100 nmol, icv bid for 3 days relative to naive control; type: functional
Mus musculus [21] = assay: Antinociceptive activity in icv dosed ICR mouse assessed as warm-water tail-withdrawal latency administered bid for 3 days; type: functional

T1 sequence (P35372 whole entry): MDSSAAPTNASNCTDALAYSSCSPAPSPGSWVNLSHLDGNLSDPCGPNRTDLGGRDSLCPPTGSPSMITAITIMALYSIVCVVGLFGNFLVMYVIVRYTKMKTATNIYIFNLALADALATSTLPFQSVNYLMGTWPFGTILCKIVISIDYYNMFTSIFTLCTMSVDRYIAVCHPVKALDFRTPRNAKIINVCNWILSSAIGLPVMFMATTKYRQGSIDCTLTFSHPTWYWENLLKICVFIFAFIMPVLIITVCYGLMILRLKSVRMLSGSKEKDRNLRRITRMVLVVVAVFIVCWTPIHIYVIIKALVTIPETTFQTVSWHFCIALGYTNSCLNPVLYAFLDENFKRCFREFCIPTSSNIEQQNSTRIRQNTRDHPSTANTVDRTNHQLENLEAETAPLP
T2 sequence (P41145 whole entry): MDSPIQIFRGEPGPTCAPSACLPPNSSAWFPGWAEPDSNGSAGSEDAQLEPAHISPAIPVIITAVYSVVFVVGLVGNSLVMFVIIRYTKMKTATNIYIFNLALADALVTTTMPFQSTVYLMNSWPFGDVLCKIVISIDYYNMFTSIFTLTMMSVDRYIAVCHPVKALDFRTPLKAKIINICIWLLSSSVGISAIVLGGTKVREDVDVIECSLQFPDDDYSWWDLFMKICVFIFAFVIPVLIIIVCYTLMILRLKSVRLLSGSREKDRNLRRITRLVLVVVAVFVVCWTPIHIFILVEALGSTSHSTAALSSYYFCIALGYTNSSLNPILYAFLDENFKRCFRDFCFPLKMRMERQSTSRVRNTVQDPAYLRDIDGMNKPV
Sequence of Delta-type opioid receptor (P41143 whole entry): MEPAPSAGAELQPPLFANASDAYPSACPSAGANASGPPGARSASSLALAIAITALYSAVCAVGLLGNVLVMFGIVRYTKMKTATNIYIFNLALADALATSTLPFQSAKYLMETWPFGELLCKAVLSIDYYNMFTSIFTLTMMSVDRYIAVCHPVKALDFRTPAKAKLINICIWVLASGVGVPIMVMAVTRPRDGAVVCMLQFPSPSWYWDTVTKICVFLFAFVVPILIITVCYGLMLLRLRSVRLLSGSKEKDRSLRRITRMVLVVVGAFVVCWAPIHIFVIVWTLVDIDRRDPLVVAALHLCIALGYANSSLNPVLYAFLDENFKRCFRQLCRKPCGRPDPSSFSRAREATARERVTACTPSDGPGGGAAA

CN1CC[C@]23c4c5ccc(O)c4O[C@H]2c2ncc(-c4ccc(Cl)cc4)cc2C[C@@]3(OCCCc2ccccc2)[C@H]1C5
Ratio Ki (Homo sapiens [1]): 0.52
fold change (FC) [2]: 7
EC50 (Mu-type opioid receptor [3]): 2.15 nM
Ki [4]: 1.53 nM
Ki [5]: 1.04 nM
Activity (Mus musculus [6]): inactive
EC50 (cells): 0.34 nM
Emax [7]: 85%
Ki (Mu-type opioid receptor [8]): 0.54 nM
Activity (CHO [9]): Active
A50 (Mus musculus [10]): 0.23 nmol
Activity (Mus musculus [10]): Dose-dependent effect
Emax (Mu-type opioid receptor [11]): 125%
%max (Mus musculus [12]): 92%
Emax at 0.03 µM [13]: 20%
Ratio Ki (Homo sapiens [14]): 1.5
Activity [15]: inactive
Activity (CHO [16]): Active

CN1CC[C@]23c4c5ccc(O)c4O[C@H]2[C@@H](O)C=C[C@H]3[C@H]1C5 [MORPHINE]
Activity (CHO [17]): Active
Activity (CHO [18]): Active
%max (Mus musculus [19]): 100%
A50 (Mus musculus [10]): 0.43 nmol
fold change (FC) (Mus musculus [20]): 44
A50 (Mus musculus [21]): 19.04 nmol
